Legend:
[1] = test system: Bel-7402; test: Antiproliferative activity against human Bel7402 cells at 33 uM by SRB assay; assay type: functional
How it was run: (§1)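 Bel-7402 cells kept in RPMI-1640 with 10% FBS, penicillin 100 U/mL and streptomycin at 37 °C under humidified CO2. Exponentially growing cells seeded at 1–2.5 × 10^4 cells/mL. Compound added 24 h later, with medium only for controls. Incubation 48 h, then viable cells counted by SRB. Screened at four concentrations, with single-concentration data given at 33.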

[2] = test system: HL-60; test: Antiproliferative activity against human HL60 cells at 33 uM by MTT assay; assay type: functional
How it was run: (§2)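 HL-60 cells kept in RPMI-1640 with 10% FBS, penicillin 100 U/mL and streptomycin at 37 °C under humidified CO2. Exponentially growing cells seeded at 1–2.5 × 10^4 cells/mL. Compound added after 24 h, with medium-only controls. Exposure 48 h, then viable cells read by MTT at 570 nm absorbance. Screened at four concentrations, with single-concentration data given at 33.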

[3] = test system: CCRF S-180; test: Antiproliferative activity against mouse S180 cells; assay type: functional
[4] = test system: H22; test: Antiproliferative activity against mouse H22 cells; assay type: functional
[5] = test system: BGC-823; test: Antiproliferative activity against human BGC823 cells implanted in nude mouse; assay type: functional
[6] = test system: Rattus norvegicus; test: Toxicity in rat at 10 g/kg after 10 days assessed as change in body weight relative to control; settings: in vivo, 10000 mg/kg, 240 h
[7] = test system: Rattus norvegicus; test: Toxicity in rat at 10 g/kg after 10 days; settings: in vivo, 10000 mg/kg, 240 h
[8] = test system: HL-60; test: Antiproliferative activity against human HL60 cells by MTT assay; assay type: functional, cell-based; how it was run: as §2
[9] = test system: Bel-7402; test: Antiproliferative activity against human Bel7402 cells by SRB assay; assay type: functional, cell-based; how it was run: as §1

SMILES	inhibition at 33 µM [1]	inhibition at 33 µM [2]	also measured
Cc1ccccc1N1CCN(C(=S)SCCC(C#N)(c2ccccc2)c2ccccc2)CC1	0%	0%	
CCCCN1CCN(C(=S)SCCC(C#N)(c2ccccc2)c2ccccc2)CC1	11%	-13.5%	
N#CC(CCSC(=S)N1CCN(S(=O)(=O)c2cccc(C(F)(F)F)c2)CC1)(c1ccccc1)c1ccccc1	0%	0%	
CN1CCN(C(=S)SCCC(C#N)(c2ccccc2)c2ccccc2)CC1.Cl			Activity [3]: 46.4%; Activity [4]: 39.3%; Activity [5]: 18.1%; Activity [6]: Not Active; Activity [7]: Not Active
N#CC(CCSC(=S)N1CCN(c2ncccn2)CC1)(c1ccccc1)c1ccccc1	33.2%	24.2%	
N#CC(CCSC(=S)N1CCN(C(c2ccccc2)c2ccc(Cl)cc2)CC1)(c1ccccc1)c1ccccc1 (centres undefined)	18%	2.7%	
N#CC(CCSC(=S)N1CCN(S(=O)(=O)c2cccc([N+](=O)[O-])c2)CC1)(c1ccccc1)c1ccccc1	5.5%	0%	
N#CC(CCSC(=S)N1CCN(S(=O)(=O)c2ccc(F)cc2)CC1)(c1ccccc1)c1ccccc1	9.7%	0%	
N#CC(CCSC(=S)N1CCN(c2cccc(C(F)(F)F)c2)CC1)(c1ccccc1)c1ccccc1	26.3%	8.5%	
CS(=O)(=O)N1CCN(C(=S)SCCC(C#N)(c2ccccc2)c2ccccc2)CC1	13.4%	24.9%	
N#CC(CCSC(=S)N1CCN(S(=O)(=O)c2ccc([N+](=O)[O-])cc2)CC1)(c1ccccc1)c1ccccc1	0.2%	0%	
CN1CCN(C(=S)SCCC(C#N)(c2ccccc2)c2ccccc2)CC1	75.2%	79%	IC50 [8]: 9.9 µM; IC50 [9]: 27.1 µM
COc1cccc(N2CCN(C(=S)SCCC(C#N)(c3ccccc3)c3ccccc3)CC2)c1	15.5%	9.8%	
CCCCCCN1CCN(C(=S)SCCC(C#N)(c2ccccc2)c2ccccc2)CC1	12.7%	2.57%	
CCN1CCN(C(=S)SCCC(C#N)(c2ccccc2)c2ccccc2)CC1	4.97%	-7.81%	
Cc1ccc(Cl)cc1N1CCN(C(=S)SCCC(C#N)(c2ccccc2)c2ccccc2)CC1	14.6%	0%	
N#CC(CCSC(=S)N1CCN(c2ccc([N+](=O)[O-])cc2)CC1)(c1ccccc1)c1ccccc1	2.2%	7.8%	
N#CC(CCSC(=S)N1CCN(C(=O)CCBr)CC1)(c1ccccc1)c1ccccc1	23.4%	82.2%	
N#CC(CCSC(=S)N1CCN(CCCl)CC1)(c1ccccc1)c1ccccc1	28.7%	53.6%	
N#CC(CCSC(=S)N1CCN(S(=O)(=O)c2c(Cl)cccc2Cl)CC1)(c1ccccc1)c1ccccc1	0%	0%	

SMILES	inhibition at 33 µM [1]	inhibition at 33 µM [2]	also measured
N#CC(CCSC(=S)N1CCN(c2ccc(Cl)c(Cl)c2)CC1)(c1ccccc1)c1ccccc1	23.3%	0.7%	
N#CC(CCSC(=S)N1CCN(Cc2ccc3c(c2)OCO3)CC1)(c1ccccc1)c1ccccc1	16.6%	0%	
N#CC(CCSC(=S)N1CCN(Cc2ccccc2)CC1)(c1ccccc1)c1ccccc1	4.7%	12.5%	
CS(=O)(=O)OCCC(=O)N1CCN(C(=S)SCCC(C#N)(c2ccccc2)c2ccccc2)CC1	1.09%	0%	
COc1ccc(S(=O)(=O)N2CCN(C(=S)SCCC(C#N)(c3ccccc3)c3ccccc3)CC2)cc1	5.4%	1.5%	
N#CC(CCSC(=S)N1CCN(C(=O)c2ccco2)CC1)(c1ccccc1)c1ccccc1	17.7%	30.4%	
N#CC(CCSC(=S)N1CCN(C(=O)CCCl)CC1)(c1ccccc1)c1ccccc1	22%	43.3%	
N#CC(CCSC(=S)N1CCNCC1)(c1ccccc1)c1ccccc1	95.5%	98.7%	IC50 [8]: 5.3 µM; IC50 [9]: 11.5 µM
N#CC(CCSC(=S)N1CCN(CCO)CC1)(c1ccccc1)c1ccccc1	57.7%	92.5%	IC50 [8]: 24.5 µM; IC50 [9]: 11.7 µM
N#CC(CCSC(=S)N1CCN(c2cccc(Cl)c2)CC1)(c1ccccc1)c1ccccc1	0%	4.2%	
N#CC(CCSC(=S)N1CCN(c2ccccn2)CC1)(c1ccccc1)c1ccccc1	22.6%	31.8%	
N#CC(CCSC(=S)N1CCN(c2ccccc2)CC1)(c1ccccc1)c1ccccc1	0%	10.5%	
N#CC(CCSC(=S)N1CCN(c2ccccc2Cl)CC1)(c1ccccc1)c1ccccc1	0%	0%	
N#CC(CCSC(=S)N1CCN(c2ccc(F)cc2)CC1)(c1ccccc1)c1ccccc1	15.9%	0%	
CCOC(=O)N1CCN(C(=S)SCCC(C#N)(c2ccccc2)c2ccccc2)CC1	35%	0%	
N#CC(CCSC(=S)N1CCN(S(=O)(=O)c2ccccc2)CC1)(c1ccccc1)c1ccccc1	0%	0%	
COc1ccc(N2CCN(C(=S)SCCC(C#N)(c3ccccc3)c3ccccc3)CC2)cc1	14.9%	8.5%	
N#CC(CCSC(=S)N1CCN(S(=O)(=O)c2ccccc2[N+](=O)[O-])CC1)(c1ccccc1)c1ccccc1	0%	0%	
N#CC(CCSC(=S)N1CCN(c2ccccc2F)CC1)(c1ccccc1)c1ccccc1	4.3%	0%	
COc1ccccc1N1CCN(C(=S)SCCC(C#N)(c2ccccc2)c2ccccc2)CC1	0%	4.8%	
